# According to PMC3401279 (ACS Chemical Biology, 2012):
# Entries after “also recorded” stand apart in the source; their conditions may differ.
# Key:
# rodents = details: carnivore odor; cited from earlier work
# TAAR4 = details: cited from earlier work
# [1] = tested on: mTAAR7e-YC (mTAAR7e S132Y, S133C); assay: cellular reporter gene assay, mutant mTAAR7e-YC; type: cell-based, mouse; details: mutant versus mTAAR7e; for decreased affinity of mTAAR7e-YC: decrease
# mTAAR7e = biological target: T1, mTAAR7e (Mus musculus, UniProt Q5QD09); assay: cAMP-dependent CRE-SEAP reporter gene assay in transfected HEK293 cells, mTAAR7e; type: cell-based; details: ligand 10 μM
# T1 sequence (Q5QD09 1-358): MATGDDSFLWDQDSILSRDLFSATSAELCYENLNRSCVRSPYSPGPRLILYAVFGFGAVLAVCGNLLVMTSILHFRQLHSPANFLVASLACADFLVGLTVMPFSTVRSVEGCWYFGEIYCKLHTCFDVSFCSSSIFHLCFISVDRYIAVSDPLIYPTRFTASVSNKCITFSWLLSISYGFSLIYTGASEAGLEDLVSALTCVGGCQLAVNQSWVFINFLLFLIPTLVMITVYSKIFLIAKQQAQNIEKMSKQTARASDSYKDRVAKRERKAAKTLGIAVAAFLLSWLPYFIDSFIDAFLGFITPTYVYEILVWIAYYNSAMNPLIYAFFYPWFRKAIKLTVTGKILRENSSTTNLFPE
# Method in brief: (§1)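 HEK293 cells were co-transfected with a TAAR plasmid and a cAMP-dependent secreted alkaline phosphatase reporter (CRE-SEAP). Receptors were expressed both unmodified and as fusions with an N-terminal bovine rhodopsin sequence (Rho tag) that aids surface expression. Transfected cells were incubated with test compound at 10 μM. Secreted phosphatase activity was quantified with a fluorescent substrate as the activation read-out. Triplicates ± s.d.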
# [2] = tested on: mTAAR7f-SS (mTAAR7f Y132S, C133S); assay: cellular reporter gene assay, mutant mTAAR7f-SS; type: cell-based, mouse; details: mutant versus mTAAR7f, increase
# rTAAR7h = biological target: T2, rTAAR7h (Rattus norvegicus, UniProt Q923Y4); assay: cAMP-dependent CRE-SEAP reporter gene assay in transfected HEK293 cells, rTAAR7h; type: cell-based; details: ligand 10 μM
# T2 sequence (Q923Y4 1-358): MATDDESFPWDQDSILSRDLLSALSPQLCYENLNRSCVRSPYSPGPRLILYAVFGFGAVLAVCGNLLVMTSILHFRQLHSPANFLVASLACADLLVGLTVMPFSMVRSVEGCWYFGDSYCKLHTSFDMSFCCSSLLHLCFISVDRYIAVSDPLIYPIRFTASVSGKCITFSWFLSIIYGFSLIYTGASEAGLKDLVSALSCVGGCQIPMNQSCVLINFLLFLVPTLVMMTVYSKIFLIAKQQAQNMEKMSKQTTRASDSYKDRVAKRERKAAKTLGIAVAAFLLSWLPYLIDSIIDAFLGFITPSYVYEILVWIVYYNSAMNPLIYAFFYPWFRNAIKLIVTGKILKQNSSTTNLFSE
# Method in brief: as §1
# mTAAR7b = biological target: T3, mTAAR7b (Mus musculus, UniProt Q5QD11); assay: cAMP-dependent CRE-SEAP reporter gene assay in transfected HEK293 cells, mTAAR7b; type: cell-based; details: ligand 10 μM
# T3 sequence (Q5QD11 1-358): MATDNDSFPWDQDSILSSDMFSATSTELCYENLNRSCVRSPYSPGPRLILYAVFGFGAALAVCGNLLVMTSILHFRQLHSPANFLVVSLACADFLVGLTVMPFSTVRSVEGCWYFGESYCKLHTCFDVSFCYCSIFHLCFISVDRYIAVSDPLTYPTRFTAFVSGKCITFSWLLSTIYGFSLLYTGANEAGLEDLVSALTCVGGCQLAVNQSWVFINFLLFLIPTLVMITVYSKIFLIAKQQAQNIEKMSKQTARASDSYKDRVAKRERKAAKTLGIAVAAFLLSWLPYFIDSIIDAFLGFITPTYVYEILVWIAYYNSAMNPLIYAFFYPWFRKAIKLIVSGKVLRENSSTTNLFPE
# Method in brief: as §1
# mTAAR7f = biological target: T4, mTAAR7f (Mus musculus, UniProt Q5QD08); assay: cAMP-dependent CRE-SEAP reporter gene assay in transfected HEK293 cells, mTAAR7f; type: cell-based; details: ligand 10 μM
# T4 sequence (Q5QD08 1-358): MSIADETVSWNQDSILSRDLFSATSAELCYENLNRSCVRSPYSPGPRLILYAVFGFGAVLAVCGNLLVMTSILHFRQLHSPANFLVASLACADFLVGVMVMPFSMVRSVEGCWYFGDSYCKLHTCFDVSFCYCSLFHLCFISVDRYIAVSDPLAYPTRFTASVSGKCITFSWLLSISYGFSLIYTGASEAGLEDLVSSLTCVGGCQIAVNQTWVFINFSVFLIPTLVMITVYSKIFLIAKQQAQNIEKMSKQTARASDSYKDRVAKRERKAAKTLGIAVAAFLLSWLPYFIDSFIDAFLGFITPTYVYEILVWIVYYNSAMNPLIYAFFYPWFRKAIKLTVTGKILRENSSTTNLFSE
# Method in brief: as §1
# rTAAR7d = biological target: T5, rTAAR7d (Rattus norvegicus, UniProt Q923X5); assay: cAMP-dependent CRE-SEAP reporter gene assay in transfected HEK293 cells, rTAAR7d; type: cell-based; details: ligand 10 μM
# T5 sequence (Q923X5 1-358): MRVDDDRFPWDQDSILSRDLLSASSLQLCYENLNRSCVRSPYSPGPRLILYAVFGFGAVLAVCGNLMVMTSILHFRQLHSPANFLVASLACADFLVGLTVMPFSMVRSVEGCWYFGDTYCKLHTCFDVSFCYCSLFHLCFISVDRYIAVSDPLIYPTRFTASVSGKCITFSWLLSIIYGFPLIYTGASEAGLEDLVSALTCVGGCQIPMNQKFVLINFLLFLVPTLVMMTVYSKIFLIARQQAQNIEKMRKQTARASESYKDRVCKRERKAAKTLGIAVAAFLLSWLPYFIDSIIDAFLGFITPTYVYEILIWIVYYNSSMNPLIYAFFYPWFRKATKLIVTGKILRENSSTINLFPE
# Method in brief: as §1
# rTAAR7b = biological target: T6, rTAAR7b (Rattus norvegicus, UniProt Q923X8); assay: cAMP-dependent CRE-SEAP reporter gene assay in transfected HEK293 cells, rTAAR7b; type: cell-based; details: ligand 10 μM
# T6 sequence (Q923X8 1-358): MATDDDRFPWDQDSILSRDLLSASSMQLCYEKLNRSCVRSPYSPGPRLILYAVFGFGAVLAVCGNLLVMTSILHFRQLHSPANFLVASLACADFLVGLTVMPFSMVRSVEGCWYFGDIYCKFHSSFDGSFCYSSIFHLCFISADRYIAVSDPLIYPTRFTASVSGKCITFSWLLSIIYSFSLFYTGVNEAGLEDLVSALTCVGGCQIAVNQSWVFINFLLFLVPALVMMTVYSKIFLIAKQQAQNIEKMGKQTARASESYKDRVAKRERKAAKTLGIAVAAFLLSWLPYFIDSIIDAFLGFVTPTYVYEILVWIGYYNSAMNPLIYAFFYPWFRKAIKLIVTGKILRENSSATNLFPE
# Method in brief: as §1
# TAAR5 = details: cited from earlier work
smiles,measurement,setting,value
"NCCc1ccccc1 [ligand 3, 2-phenylethylamine]",behavioral effect of odor on rodents,rodents,repels rodents
same,TAAR4 agonist,TAAR4,agonist
"CN(C)CCc1ccccc1 [ligand 6, N,N-dimethyl-2-phenylethylamine]",decreased affinity of mTAAR7e-YC,[1],"> 1,000 fold"
same,activation of mTAAR7e (reporter response),mTAAR7e,respond; also recorded: activated
same,increases in affinity of mTAAR7f-SS,[2],"> 1,000 fold"
same,activation of rTAAR7h (reporter response),rTAAR7h,respond; also recorded: activated
"CN(C)C1CCCCC1 [ligand 10, N,N-dimethylcyclohexylamine]",activation of mTAAR7b (reporter response),mTAAR7b,respond; also recorded: activated
same,enhanced affinity of mTAAR7e-YC,[1]; increase,"> 1,000 fold"
same,activation of mTAAR7f (reporter response),mTAAR7f,respond; also recorded: activated
same,activation of rTAAR7d (reporter response),rTAAR7d,respond; also recorded: activated
same,activation of rTAAR7b (reporter response),rTAAR7b,respond; also recorded: activated
"COc1ccc2[nH]cc(CCN(C)C)c2c1 [ligand 7, 5-methoxy-N,N-dimethyltryptamine]",decreased affinity of mTAAR7e-YC,[1],"> 1,000 fold"
same,increases in affinity of mTAAR7f-SS,[2],"> 1,000 fold"
"CN(C)C [ligand 4, trimethylamine]",TAAR5 agonist,TAAR5,agonist
